# Measured values reported in ChEMBL document CHEMBL2396601, “Synthesis and antiprotozoal activity of dicationic m-terphenyl and 1,3-dipyridylbenzene derivatives” (J Med Chem, 2013).
# The source made the active and inactive calls. No cut-off for these calls is given here.
# Experiments:
# [1] = test system: L6; assay: Cytotoxicity against rat L6 cells after 72 hrs by Alamar Blue assay; format: cell-based; conditions: L6, 72 h
# Outline: (§1)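 Uses T. b. rhodesiense STIB900, T. cruzi Tulahuen C2C4 LacZ intracellular amastigotes, or L6 rat myoblasts depending on line.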
# [2] = test system: Trypanosoma brucei rhodesiense; assay: Antiprotozoal activity against Trypanosoma brucei rhodesiense STIB900 infected in NMRI mouse assessed as host mean survival days at 5 mg/kg, ip qd for 4 days; format: functional; conditions: route intraperitoneal
# Outline: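 Acute-stage HAT mouse model infected with STIB900. Cure means survival to 60 days after infection with no parasitemia relapse. Mean survival days are counted from infection and use every mouse: relapsed mice, plus cured mice entered as >60 days.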
# [3] = test system: Trypanosoma brucei rhodesiense; assay: Antiprotozoal activity against Trypanosoma brucei rhodesiense STIB900 after 72 hrs by Alamar Blue assay; format: functional, organism-based; conditions: Trypanosoma brucei, STIB900, 72 h; outline: as §1
# [4] = test system: Plasmodium falciparum; assay: Antiprotozoal activity against chloroquine-resistant Plasmodium falciparum K1 after 48 hrs by [3H]-hypoxanthine incorporation assay; format: functional, organism-based; conditions: Plasmodium falciparum, K1
# [5] = Selectivity index, ratio of IC50 for rat L6 cells to IC50 for Plasmodium falciparum K1; format: toxicity, cell-based; conditions: for selectivity ratio: L6 cells, read-out: Ratio IC50
# Outline: (§2)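 Selectivity index is IC50 against L6 rat myoblast cells divided by IC50 against the named parasite.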
# [6] = Selectivity index, ratio of IC50 for rat L6 cells to IC50 for Trypanosoma cruzi Tulahuen C2C4; format: toxicity, cell-based; conditions: read-out: Ratio IC50; outline: as §2
# [7] = Selectivity index, ratio of IC50 for rat L6 cells to IC50 for Trypanosoma brucei rhodesiense STIB900; format: toxicity, cell-based; conditions: for selectivity ratio: L6 cells, read-out: Ratio IC50; outline: as §2
# [8] = test system: Trypanosoma brucei rhodesiense; assay: Antiprotozoal activity against Trypanosoma brucei rhodesiense STIB900 infected in NMRI mouse assessed as reduction of parasitemia relapse at 5 mg/kg, ip qd for 4 days; format: functional, organism-based; design: dose 5 mg/kg
# Outline: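 Mouse model of acute (early) stage HAT with T. b. rhodesiense STIB900, groups of 4 mice. Amidines dosed intraperitoneally, 4 daily doses of 5 mg/kg or single doses; prodrugs dosed orally, 4 daily doses of 25 mg/kg. Cure means survival to 60 days after infection with no parasitemia relapse. Mean survival days counts all mice, with cured mice scored as >60 days.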
# [9] = test system: Trypanosoma cruzi; assay: Antiprotozoal activity against intracellular amastigote form of Trypanosoma cruzi Tulahuen C2C4 expressing LacZ infected in rat L6 cells after 48 hrs; format: functional, organism-based; conditions: Tulahuen C2C4, L6, 48 h; outline: as §1
# [10] = test system: Leishmania amazonensis; assay: Antiprotozoal activity against intracellular amastigote form of Leishmania amazonensis infected in CD1 mouse macrophages after 72 hrs by […]; format: functional, organism-based
SMILES,IC50 [1],MSD [2],IC50 [3],IC50 [4],selectivity ratio [5],selectivity ratio [6],selectivity ratio [7],Activity [8],IC50 [9],Ratio IC50 ([5]; l6),Ratio IC50 ([7]; l6),IC50 [10]
Cl.Cl.N=C(N)c1ccc(-c2cccc(-c3cccc(C(=N)N)c3)c2)cc1,28500 nM,34.75 days,52 nM,15 nM,1950,1,544,inactive,27100 nM,,,
CC(=O)O.N=C(N)c1ccc(-c2cccc(-c3ccc(C(=N)N)cn3)c2)nc1,> 150000 nM,>60 days,22 nM,45 nM,,,,,> 150000 nM,> 3339,> 6856,
CCN(CC)CCCC(C)Nc1ccnc2cc(Cl)ccc12 (stereo not given) [CHLOROQUINE],76500 nM,,,,,,,,,,,
c1cc(C2=NCCN2)cc(-c2cccc(-c3cccc(C4=NCCN4)c3)c2)c1,31700 nM,,1600 nM,619 nM,51,2,20,,20400 nM,,,
Nc1nc(N)nc(Nc2ccc([As]3SCC(CO)S3)cc2)n1 (stereo not given) [MELARSOPROL],,>60 days,,,,,,Active,,,,
N=C(N)c1ccc(-c2ccc(-c3ccc(C(=N)N)cc3)o2)cc1 [FURAMIDINE],,>46 days,3 nM,14 nM,,,,,23300 nM,,,
N=C(N)c1ccc(-c2cc(Cl)cc(-c3cccc(C(=N)N)c3)c2)cc1,12700 nM,,97 nM,10 nM,1250,< 1,130,,46600 nM,,,
Cl.Cl.c1cc(-c2ccc(C3=NCCN3)cc2)cc(-c2ccc(C3=NCCN3)cc2)c1,2550 nM,9.25 days,68 nM,73 nM,35,< 1,37,inactive,18900 nM,,,
CC1(C)CN=C(c2ccc(-c3cc(-c4ccc(C5=NCC(C)(C)CN5)cc4)cc([N+](=O)[O-])c3)cc2)NC1,> 150000 nM,,692 nM,3 nM,> 46800,,> 217,,> 150000 nM,,,
Cl.Cl.N=C(N)c1ccc(-c2cc(N)cc(-c3ccc(C(=N)N)cc3)c2)cc1,> 150000 nM,>35 days,4 nM,136 nM,> 1100,> 1,> 39800,inactive,149000 nM,,,
N=C(N)c1cccc(-c2cc(Cl)cc(-c3cccc(C(=N)N)c3)c2)c1,30900 nM,,44 nM,33 nM,944,< 1,709,,50200 nM,,,
CC(C)NC(=N)c1cccc(-c2cccc(-c3cccc(C(=N)NC(C)C)c3)c2)c1,> 150000 nM,,617 nM,31 nM,> 4190,> 1,> 243,,141000 nM,,,
COc1cc(-c2cccc(C(=N)N)c2)cc(-c2cccc(C(=N)N)c2)c1.Cl.Cl,137000 nM,10 days,29 nM,28 nM,4960,2,4700,inactive,55900 nM,,,
Cl.Cl.N=C(N)c1ccc(-c2cc(-c3ccc(C(=N)N)cc3)cc([N+](=O)[O-])c2)cc1,> 150000 nM,20 days,20 nM,18 nM,> 8380,> 2,> 7480,inactive,57200 nM,,,
N=C(N)c1ccc(OCCCCCOc2ccc(C(=N)N)cc2)cc1 [PENTAMIDINE],,>38 days,,,,,,,,,,
Cl.Cl.N=C(N)c1ccc(-c2cc(O)cc(-c3ccc(C(=N)N)cc3)c2)cc1,> 150000 nM,>41.25 days,4 nM,38 nM,> 3950,< 1,> 37500,,> 150000 nM,,,
CC1(C)CN=C(c2cccc(-c3cccc(-c4cccc(C5=NCC(C)(C)CN5)c4)c3)c2)NC1,56600 nM,,809 nM,6 nM,9500,1,70,,45400 nM,,,
COc1cc(-c2ccc(C(=N)N)cc2)cc(-c2ccc(C(=N)N)cc2)c1.Cl.Cl,33000 nM,>38 days,5 nM,48 nM,693,< 1,7270,,59100 nM,,,
CC1(C)CN=C(c2ccc(-c3cccc(-c4ccc(C5=NCC(C)(C)CN5)cc4)c3)cc2)NC1,122000 nM,,140 nM,2 nM,49300,< 1,871,,151000 nM,,,
Cl.Cl.N=C(N)c1cccc(-c2cccc(-c3cccc(C(=N)N)c3)c2)c1,125000 nM,18.5 days,55 nM,38 nM,3320,4,2270,inactive,35000 nM,,,
C[C@@H]1[C@H](O)[C@@H](C)/C=C/C=C/C=C/C=C/C=C/C=C/C=C/[C@H](O[C@@H]2O[C@H](C)[C@@H](O)[C@H](N)[C@@H]2O)C[C@@H]2O[C@](O)(C[C@@H](O)C[C@@H](O)[C@H](O)CC[C@@H](O)C[C@@H](O)CC(=O)O[C@H]1C)C[C@H](O)[C@H]2C(=O)O [AMPHOTERICIN B],,,,,,,,,,,,124 nM
Cl.Cl.Cl.N=C(N)c1ccc(-c2cc(Cl)cc(-c3ccc(C(=N)N)cc3)c2)cc1,21900 nM,15.25 days,31 nM,39 nM,561,< 1,700,inactive,65500 nM,,,
N=C(N)c1cncc(-c2cccc(-c3cncc(C(=N)N)c3)c2)c1,> 150000 nM,,527 nM,58 nM,> 2580,,> 285,,> 150000 nM,,,
C[C@@H]1CC[C@H]2[C@@H](C)C(=O)O[C@@H]3O[C@@]4(C)CC[C@@H]1[C@]32OO4 [ARTEMISININ],150000 nM,,,4 nM,34900,,,,,,,
O=C(Cn1ccnc1[N+](=O)[O-])NCc1ccccc1 [BENZNIDAZOLE],> 150000 nM,,,,,115,,,1300 nM,,,
CC(C)NC(=N)c1ccc(-c2cccc(-c3ccc(C(=N)NC(C)C)cc3)c2)cc1.Cl.Cl,102000 nM,13.5 days,47 nM,16 nM,6580,< 1,2160,inactive,> 150000 nM,,,
N=C(N)c1ccnc(-c2cccc(-c3cc(C(=N)N)ccn3)c2)c1,> 150000 nM,,1170 nM,77 nM,> 1940,,> 128,,> 150000 nM,,,
